Measured values from ChEMBL document CHEMBL2417481, “Regioselective synthesis of 6-substituted-2-amino-5-bromo-4(3H)-pyrimidinones and evaluation of their antiviral activity” (Eur J Med Chem, 2013).

Tests used:
Human alphaherpesvirus 1 [1] = experiment: Antiviral activity against Herpes simplex virus-1 KOS infected in human HEL cells assessed as reduction in virus-induced cytopathogenicity; format: functional, organism-based; conditions: Human alphaherpesvirus 1, KOS
Method in brief: (§1)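 Confluent cell monolayers (Vero, HeLa, HEL or MDCK, as named in each line) were infected with 100 CCID50 of virus while exposed to a range of compound concentrations. Cytopathicity was scored once it was complete in untreated infected controls.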

Human alphaherpesvirus 3 [2] = experiment: Antiviral activity against thymidine kinase negative Varicella-zoster virus 07-1 infected in human HEL cells assessed as reduction in the virus plaque formation; format: functional, organism-based; conditions: Human alphaherpesvirus 3, 07-1, HEL
Method in brief: (§2)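 Confluent HEL fibroblast cultures received 20 PFU of VZV together with varying compound concentrations. Plaque formation was read when it reached completion in untreated virus controls.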

[3] = Cytotoxicity against human HEL cells assessed as morphological changes; format: cell-based
[4] = test system: Vesicular stomatitis virus; experiment: Antiviral activity against Vesicular stomatitis virus infected in human HEL cells assessed as reduction in virus-induced cytopathogenicity; format: functional, organism-based; method in brief: as §1
Human alphaherpesvirus 1 [5] = experiment: Antiviral activity against thymidine kinase negative […] Herpes simplex virus-1 KOS infected in human HEL cells assessed as reduction in virus-induced cytopathogenicity; format: functional, organism-based; conditions: Human alphaherpesvirus 1, KOS; method in brief: as §1
Human alphaherpesvirus 3 [6] = experiment: Antiviral activity against thymidine kinase positive Varicella-zoster virus OKA infected in human HEL cells assessed as reduction in virus plaque formation; format: functional, cell-based, Human herpesvirus 3 strain Oka vaccine; conditions: Human alphaherpesvirus 3, OKA; method in brief: as §2
Cytomegalovirus [7] = experiment: Antiviral activity against Cytomegalovirus AD-169 infected in human HEL cells assessed as reduction in virus plaque formation; format: functional, organism-based; conditions: Human betaherpesvirus 5, AD-169, HEL
Method in brief: (§3)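 Confluent HEL fibroblasts were inoculated with 100 PFU of CMV at graded compound concentrations. Plaques were counted once formation was complete in untreated infected controls.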

Coxsackievirus B4 [8] = experiment: Antiviral activity against Coxsackievirus B4 infected in african green monkey Vero cells assessed as reduction in virus-induced cytopathogenicity; format: functional, organism-based; conditions: Enterovirus B; method in brief: as §1
Punta Toro virus = experiment: Antiviral activity against Punta Toro virus infected in african green monkey Vero cells assessed as reduction in virus-induced cytopathogenicity; format: functional, organism-based; method in brief: as §1
Influenza B virus = experiment: Antiviral activity against Influenza B virus infected in MDCK cells assessed as reduction in virus-induced cytopathogenicity; format: functional, organism-based; method in brief: as §1
Feline coronavirus = experiment: Antiviral activity against Feline coronavirus infected in cat CRFK cells assessed as inhibition of virus-induced cytopathic effect by MTS assay; format: functional, organism-based; conditions: Alphacoronavirus 1, CRFK
Influenza A virus [9] = experiment: Antiviral activity against Influenza A virus H1N1 infected in MDCK cells assessed as reduction in virus-induced cytopathogenicity; format: functional, organism-based; method in brief: as §1
Sindbis virus = experiment: Antiviral activity against Sindbis virus infected in african green monkey Vero cells assessed as reduction in virus-induced cytopathogenicity; format: functional, organism-based; method in brief: as §1
[10] = Cytotoxicity against MDCK cells assessed as morphological changes; format: cell-based, Canis lupus familiaris; conditions: dog
Felid alphaherpesvirus 1 = experiment: Antiviral activity against Feline Herpes virus infected in cat CRFK cells assessed as inhibition of virus-induced cytopathic effect by MTS assay; format: functional, organism-based; conditions: Felid alphaherpesvirus 1, CRFK
[11] = Cytotoxicity against african green monkey Vero cells assessed as morphological changes; format: cell-based; conditions: chlorocebus sabaeus
[12] = Cytotoxicity against human HeLa cells assessed as morphological changes; format: cell-based
[13] = test system: Respiratory syncytial virus; experiment: Antiviral activity against Respiratory syncytial virus Long infected in human HeLa cells assessed as reduction in virus-induced cytopathogenicity; format: functional, organism-based; method in brief: as §1
Influenza A virus [14] = experiment: Antiviral activity against Influenza A virus […] infected in MDCK cells assessed as reduction in virus-induced cytopathogenicity; format: functional, organism-based; method in brief: as §1
[15] = test system: Mammalian orthoreovirus 1; experiment: Antiviral activity against Reovirus-1 infected in african green monkey Vero cells assessed as reduction in virus-induced cytopathogenicity; format: functional, organism-based; conditions: Mammalian orthoreovirus 1, Vero
Method in brief: (§4)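 Confluent Vero monolayers in 96-well plates were inoculated with 100 CCID50 of virus together with varying compound concentrations. Cytopathicity was scored once it was complete in untreated virus-infected control cultures.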

[16] = test system: Vesicular stomatitis virus; experiment: Antiviral activity against Vesicular stomatitis virus infected in human HeLa cells assessed as reduction in virus-induced cytopathogenicity; format: functional, organism-based; method in brief: as §1
Cytomegalovirus [17] = experiment: Antiviral activity against Cytomegalovirus Davis infected in human HEL cells assessed as reduction in virus plaque formation; format: functional, organism-based; conditions: Human betaherpesvirus 5, Davis; method in brief: as §3
[18] = Cytotoxicity against cat CRFK cells assessed as cell viability by MTS assay; format: cell-based, Felis catus
Human respirovirus 3 = experiment: Antiviral activity against Parainfluenza virus 3 infected in african green monkey Vero cells assessed as reduction in virus-induced cytopathogenicity; format: functional, organism-based; conditions: Human respirovirus 3, Vero; method in brief: as §4
Coxsackievirus B4 [19] = experiment: Antiviral activity against Coxsackievirus B4 infected in human HeLa cells assessed as reduction in virus-induced cytopathogenicity; format: functional, organism-based; conditions: Enterovirus B; method in brief: as §1
Human alphaherpesvirus 2 = experiment: Antiviral activity against Herpes simplex virus-2 G infected in human HEL cells assessed as reduction in virus-induced cytopathogenicity; format: functional, organism-based; conditions: Human alphaherpesvirus 2, strain G; method in brief: as §1

| Structure (SMILES) | EC50 (Human alphaherpesvirus 1 [1]) | EC50 (Human alphaherpesvirus 3 [2]) | MCC [3] | EC50 [4] | EC50 (Human alphaherpesvirus 1 [5]) | EC50 (Human alphaherpesvirus 3 [6]) | EC50 (Cytomegalovirus [7]) | EC50 (Coxsackievirus B4 [8]) | EC50 (Punta Toro virus) | EC50 (Influenza B virus) | EC50 (Influenza A virus [9]) | EC50 (Sindbis virus) | MCC [10] | MCC [11] | MCC [12] | EC50 [13] | EC50 (Influenza A virus [14]) | EC50 [15] | EC50 [16] | EC50 (Coxsackievirus B4 [19]) | other results |
| --- | --- | --- | --- | --- | --- | --- | --- | --- | --- | --- | --- | --- | --- | --- | --- | --- | --- | --- | --- | --- | --- |
| O=c1[nH]c(=O)n([C@H]2C[C@H](O)[C@@H](CO)O2)cc1/C=C/Br [BRIVUDINE] | 0.4 µM | 33 µM | > 250 µM | > 250 µM | > 250 µM | 0.02 µM | – | – | – | – | – | – | – | – | – | – | – | – | – | – | – |
| Cc1cc(C)c(/C=C/c2nc(N)[nH]c(=O)c2Br)c(C)c1 | > 20 µM | 5.3 µM | > 20 µM | > 20 µM | > 20 µM | 2.5 µM | 11 µM | > 20 µM | > 20 µM | > 20 µM | > 20 µM | > 20 µM | > 20 µM | 100 µM | 100 µM | > 20 µM | > 20 µM | > 20 µM | > 20 µM | > 20 µM | EC50 (Feline coronavirus): > 20 µM; EC50 (Felid alphaherpesvirus 1): 1.5 µM; EC50 (Cytomegalovirus [17]): 8.9 µM; MCC [18]: 58 µM; EC50 (Human respirovirus 3): > 20 µM; EC50 (Human alphaherpesvirus 2): > 20 µM |
| Nc1ncnc2c1ncn2C[C@H](O)CO [(S)-DHPA] | – | – | – | – | – | – | – | > 250 µM | > 250 µM | – | – | > 250 µM | – | > 250 µM | > 250 µM | > 250 µM | – | > 250 µM | > 250 µM | > 250 µM | EC50 (Human respirovirus 3): > 250 µM |
| Nc1ccn(C[C@@H](CO)OCP(=O)(O)O)c(=O)n1 [CIDOFOVIR] | – | – | > 250 µM | > 250 µM | – | – | 3.1 µM | – | – | – | – | – | – | – | – | – | – | – | – | – | EC50 (Cytomegalovirus [17]): 0.51 µM |
| CCCCCc1nc(N)[nH]c(=O)c1Br | > 100 µM | > 4 µM | > 20 µM | > 100 µM | > 100 µM | > 4 µM | > 4 µM | > 100 µM | > 100 µM | > 100 µM | > 100 µM | > 100 µM | > 100 µM | > 100 µM | 20 µM | > 4 µM | > 100 µM | > 100 µM | 2 µM | > 4 µM | EC50 (Feline coronavirus): > 100 µM; EC50 (Felid alphaherpesvirus 1): > 100 µM; EC50 (Cytomegalovirus [17]): > 4 µM; MCC [18]: > 100 µM; EC50 (Human respirovirus 3): > 100 µM; EC50 (Human alphaherpesvirus 2): > 100 µM |
| NC(=O)c1ncn([C@@H]2O[C@H](CO)[C@@H](O)[C@H]2O)n1 [RIBAVIRIN] | – | – | – | – | – | – | – | > 250 µM | 112 µM | 8.3 µM | 9.6 µM | > 250 µM | > 100 µM | > 250 µM | > 250 µM | 5 µM | 7.2 µM | > 250 µM | – | 22 µM | – |
| CC(N)C12CC3CC(CC(C3)C1)C2 (configuration not stated) [RIMANTADINE] | – | – | – | – | – | – | – | – | – | > 200 µM | – | – | > 200 µM | – | – | – | – | – | – | – | – |
| CCCCc1nc(N)[nH]c(=O)c1Br | > 100 µM | > 20 µM | ≥ 100 µM | > 100 µM | > 100 µM | > 20 µM | > 20 µM | > 100 µM | > 100 µM | > 100 µM | > 100 µM | > 100 µM | > 100 µM | > 100 µM | 100 µM | > 20 µM | > 100 µM | > 100 µM | 10 µM | > 20 µM | EC50 (Feline coronavirus): > 100 µM; EC50 (Felid alphaherpesvirus 1): > 100 µM; EC50 (Cytomegalovirus [17]): > 20 µM; MCC [18]: > 100 µM; EC50 (Human respirovirus 3): > 100 µM; EC50 (Human alphaherpesvirus 2): > 100 µM |
